Compound activity (PubChem)
CYP2C19 activ: activators of human cytochrome P450 2C19. P33261. recombinant CYP2C19, luciferin-H EGE luminescence; active compounds read high; 0 = fully inhibited enzyme, 1 = untreated enzyme. activation factor at 5 µM. 96,000 tested, under 10 active;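 active means activation factor of at least 2 at 5 µM in the primary screen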;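 further: 0 = wells with 2.5 mM tranylcypromine and 1 = vehicle-only wells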
Target sequence (P33261 whole entry, looked up): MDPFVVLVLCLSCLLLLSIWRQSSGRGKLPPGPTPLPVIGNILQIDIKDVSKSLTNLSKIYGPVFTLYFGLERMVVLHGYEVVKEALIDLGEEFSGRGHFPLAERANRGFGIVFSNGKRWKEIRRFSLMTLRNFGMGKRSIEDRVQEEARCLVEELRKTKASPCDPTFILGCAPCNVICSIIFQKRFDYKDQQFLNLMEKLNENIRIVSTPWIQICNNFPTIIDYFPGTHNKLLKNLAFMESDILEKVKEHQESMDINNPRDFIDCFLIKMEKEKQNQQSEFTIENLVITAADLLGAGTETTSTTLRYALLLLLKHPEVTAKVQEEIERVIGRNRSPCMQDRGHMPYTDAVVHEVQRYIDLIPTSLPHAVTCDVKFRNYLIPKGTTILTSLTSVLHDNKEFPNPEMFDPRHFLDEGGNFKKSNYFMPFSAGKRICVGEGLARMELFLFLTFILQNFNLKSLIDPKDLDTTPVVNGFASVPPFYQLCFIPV
CYP2C9 act: increases human cytochrome P450 2C9 activity; activation factor at 5 µM; P11712; recombinant CYP2C9, luciferin-H conversion, luminescence; active compounds read high; factor 1 = untreated enzyme, 0 = blocked; actives 1.4% (n = 96,000); AID 1024;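 active means activation factor of 2 or more for CYP2C9 at a 5 µM dose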;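 further: 0 = sulfaphenazole-blocked wells and 1 = vehicle-only wells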
E coli WT exp: blocks growth of wild type E. coli BW25113 | AID 710 | OD600 absorbance | actives 0.15% (n = 98,000) | growth inhibition, % at 100 µM;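 active means growth inhibition above about 50% at one test dose, limit read from the data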;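 further: growth measured after 20 h incubation at 37 °C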
CYP2C19 inhib: inhibitors of human CYP2C19. P33261. inhibition, % at 5 µM. actives 21% (n = 96,000). AID 778. CYP2C19 Supersomes, luciferin-H EGE luminescence, 30 min;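 active means CYP2C19 inhibition above a set limit at 5 µM in the primary screen, cut at about 50% in these data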;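 further: plate controls were negative control wells for no effect and 2.5 mM tranylcypromine positive control for full effect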
tolC growth inh: E. coli tolC mutant growth inhibition. growth inhibition, % at 10 µM (by protocol). actives 2.2% (n = 65,000). E. coli BW25113 tolC mutant growth, OD615;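 active means growth inhibition at or above a cutoff equal to the mean over every tested compound plus 3 SD, cut at about 60% in these data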;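 further: growth measured after 20 h incubation at 37 °C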
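test system = E. coli BW25113 ΔtolC::kan bacteria | medium = LB with kanamycin 50 µg/mL | signal = OD at 615 nm | schedule = 37 °C, 20 h exposure | evaluation = % inhibition of E. coli growth | compound dosing = one dose of 10 µM final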
CYP2C9 inh: inhibitors of human CYP2C9; CYP2C9 Supersomes, luciferin-H conversion, luminescence; inhibition, % at 5 µM; actives 20% (n = 96,000);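 active means blocking of liver enzyme CYP2C9 beyond about 50% at 5 µM, limit read from the data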
* = called active by the depositor; . = no result shown. The list is not random: actives were taken first. Their share in the collection is about 29%.

SMILES	CYP2C19 activ	CYP2C9 act	E coli WT exp	CYP2C19 inhib	tolC growth inh	CYP2C9 inh
O=C1C=C(NCc2ccc(Cl)c(Cl)c2)C2(CCCCC2)O1	0.2	0.6	-6.0	77.4*	.	37.7
COc1ccc(OC)c(S(=O)(=O)N2c3ccccc3CC2C)c1 (stereo unspecified)	0.3	0.2	1.0	75.0*	25.3	79.4*
COc1cccc(C(=O)Nc2nnc(-c3ccc(F)cc3)o2)c1	.	.	.	.	15.6	.
COc1ccc(C2(CNC(=O)Cc3ccccc3)CCCC2)cc1OC	0.4	0.7	6.0	61.9*	.	34.9
CCCSCCCNC(=O)c1cc2c(s1)CS(=O)(=O)C2	0.9	0.9	1.0	8.4	-6.9	13.6
Cc1ccc(-c2csc3ncnc(Sc4nnc(CN5CCCCCC5=O)o4)c23)cc1	0.5	0.2	5.0	51.8*	60.8*	83.1*
Cc1cc(NC(=O)CCC(=O)N(CC(=O)NC2CCCC2)Cc2ccccc2Cl)no1	0.6	0.4	1.0	41.1	8.1	57.5*
O=C(c1ccccc1)N1CCN(Cc2c[nH]c3ccccc23)CC1	0.4	0.6	5.0	64.8*	2.6	40.8
COC(=O)c1ccc(N2C(=O)CC(N(C)Cc3ccccc3)C2=O)cc1 (stereo unspecified)	0.9	1.1	-10.0	5.7	-14.2	-14.6
c1ccc(-n2c(SCc3ccncc3)nnc2-c2ccco2)cc1	0.4	0.2	6.0	59.0*	3.5	76.5*
COc1ccc(NC(=O)CCOc2ccccc2)c(OC)c1	0.3	1.3	10.0	73.3*	2.5	-29.6
Cc1ccccc1OCc1nc2ccccc2c(=O)n1N	0.5	0.5	15.0	52.7*	.	50.3*
Cc1ccc(OCC(=O)Nc2cccc(-c3nnc(-c4ccccc4)o3)c2)cc1	.	.	-4.0	.	16.3	.
CCn1c(SCC(=O)NCc2ccc3c(c2)OCO3)nnc1-c1cccs1	1	0.2	3.0	4.4	-2.5	76.9*
Cc1ccc(-c2nnc(Nc3ccccc3)o2)cc1	0.6	0.8	-10.0	44.9	-5.6	22.4
CCCc1[nH]nc2c1C(CCc1ccccc1)C(C#N)=C(N)O2 (stereo unspecified)	0.2	0.3	6.0	76.7*	49.5	68.8*
Cc1ccc(/C=N/NC(=S)NC(C)C)o1	0.5	1.1	4.0	50.9*	.	-10.9
CC(C)NC(=O)c1nc2ccccc2s1	0.7	0.9	-3.0	25.2	-2.5	9.2
CC1C(=O)C(C)C(c2ccco2)NC1c1ccco1 (stereo unspecified)	0.1	1.3	-3.0	93.6*	-35.4	-28.6
CCOCCCNCC(=O)N1CCN(S(=O)(=O)c2ccc(C)cc2)CC1	1	1	6.0	0.1	-13.0	-2.4
O=C(NCc1cccc(F)c1)c1noc2c1CCCC2	1	0.9	1.0	-1.9	9.9	7.9
CCCNC(=O)Nc1cc(OCC)c(N2CCOCC2)cc1OCC	1.1	0.8	4.0	-11.3	-11.3	24.4
CCn1c(SCC(=O)Nc2sc3c(c2C#N)CCC(C(C)(C)C)C3)nnc1-c1ccco1 (stereo unspecified)	0.8	0.7	-23.0	18.3	.	33.4
COc1ccc(-n2c(Cc3cccs3)nnc2SCC(=O)Nc2ccc3c(c2)OCCO3)cc1	0.4	0.4	-20.0	55.5*	22.6	60.7*
CC1(NC(=O)C23CC4CC(CC(C4)C2)C3)CCS(=O)(=O)C1 (stereo unspecified)	1	1	-3.0	-1.1	-32.1	-3.8
SMILES	CYP2C19 activ	CYP2C9 act	E coli WT exp	CYP2C19 inhib	tolC growth inh	CYP2C9 inh
N#C/C(C(=O)c1ccccc1)=C1/SC=C(N)N1c1ccccc1	0.2	0.1	-16.0	81.3*	10.1	92.3*
CCOC(=O)c1c(N)sc(C(O)(C(F)(F)F)C(F)(F)F)c1-c1ccc(Cl)cc1	0.4	0.1	1.0	62.5*	.	86.3*
CCC(c1nnnn1CCOC)N(Cc1cc2c(C)cc(C)cc2[nH]c1=O)CC1CCCO1 (stereo unspecified)	0.9	0.8	3.0	10.9	.	20.6
CCSc1nnc(NC(=O)CSc2nc3c(c(=O)n2CCOC)SC(C)C3)s1 (stereo unspecified)	.	.	.	.	7.0	.
COc1ccc(C2(NC(C)=O)CCN(C(=O)c3ccco3)CC2)cc1	0.7	0.6	1.0	28.9	-16.9	40.1
Cc1cccc(OCC(=O)Nc2cccc(-c3nnc(-c4ccccc4)o3)c2)c1C	0.3	0.1	-1.0	74.1*	0.2	90.2*
O=C(NC1CC2CCCC(C1)N2C1CC1)NC12CC3CC(CC(C3)C1)C2 (stereo unspecified)	1.2	1.3	.	-16.3	-2.6	-33.1
Cc1ccc(CNC(=O)CN2C(=O)C3(OCCCO3)c3ccccc32)cc1	0.4	1.1	0.0	62.2*	-3.5	-11.2
CC(C)OCCCN1C(=O)c2ccccc2C1C(=O)NC1CCCCC1 (stereo unspecified)	1.1	1	5.0	-7.1	-3.7	0.6
COc1ccccc1NC(=O)CN(C)S(=O)(=O)c1ccc(F)cc1	0.4	2.3*	3.0	55.9*	-1.9	-128.7
COc1ccccc1NS(=O)(=O)c1cccc(C(=O)N/N=C(\C)c2ccc(-n3ccnc3)cc2)c1	0	0	-5.0	99.8*	.	99.3*
COC(=O)c1cc2ccsc2n1Cc1nc(-c2ccc(OC)cc2)oc1C	0.7	0.4	-22.0	31.6	23.5	59.4*
CCCOc1ccc(Cc2nc(N)nc(N)n2)cc1	1.1	1.4	9.0	-11.4	9.3	-38.9
N#Cc1cc2c(nc1SCc1cccc(Cl)c1)CCCCC2	0.9	0.9	-3.0	14.6	.	9.8
O=C(Nc1nnc(-c2ccccc2Cl)o1)c1ccco1	0.9	0.1	10.0	9.7	7.4	93.2*
CCn1nc(C)c(NC(=O)CCCSc2nc(-c3ccco3)cc(C(F)(F)F)n2)c1C	0.5	0.2	-1.0	54.3*	13.5	80.7*
COc1cc(C)c(C(N)=O)c(OC)n1	1.2	1.3	12.0	-24.0	-26.4	-26.1
CN(NC(=O)c1ccc(Cl)cc1)c1nc(-c2ccccc2)nnc1C(F)(F)F	0.7	0.9	-7.0	26.3	.	14.2
Cc1ccc(/C(O)=C2/C(=O)C(=O)N(CCN3CCOCC3)C2c2cccs2)cc1 (stereo unspecified)	0.9	1.1	-11.0	14.1	.	-7.3
CC(C1CC1)N(C(=O)c1ccccc1O)c1ccccc1 (stereo unspecified)	0.2	0.6	8.0	80.2*	3.3	40.9
CSc1ncccc1C(=O)OCC(=O)Nc1cc(C(F)(F)F)ccc1N1CCOCC1	0.6	0.5	3.0	37.8	14.8	51.4*
Cc1nc2scc(-c3cccs3)c2c(=O)o1	0.2	0.5	-2.0	79.7*	-10.1	54.6*
COc1cccc(NC(=O)CSc2nnc(Cc3cccs3)n2-c2ccc(C)cc2)c1	0.5	0.3	-12.0	45.4	.	65.4*
Cc1cccc(N(CC(=O)Nc2c(C)n(C)n(-c3ccccc3)c2=O)S(C)(=O)=O)c1	0.8	0.7	6.0	17.6	-16.4	33.5
